Test results: PubChem BioAssay
Active and inactive are the calls of the source.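 Rule for the calls, unless noted: active = fluorescence slope after compound addition differing from the mean of all tested samples at 99.7% confidence, mostly higher but some lower; inactive = the rest.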

Experiments:
[1] = inhibitors of TNFa-induced NFkB p65 translocation, primary screen, imaging, HUVEC, MLSMR starter and 10KST1 sets (AID 438;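 active = inhibition above 20% together with a positive visual image hit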;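 note: compound added about 3h40 before a 20 min TNFalpha stimulation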;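 for inhibition: signal is the nuclear over cytoplasmic p65 intensity ratio per well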); details: HUVEC TNFa-induced p65 nuclear translocation; cell count: measured here: nuclei count (cytotoxicity indicator), at 2.08 µM; inhibition: at 2 µM, stronger effect = higher value, 0% TNFa-plus-vehicle, 100% no-TNFa wells
[2] = endothelial E-selectin expression blockers – imaging, HUVEC, immunofluorescence, MLSMR starter and 10KST1 sets, primary screen (AID 487;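 active = visually confirmed hit in the image check and inhibition above 20%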;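 for inhibition: signal is fraction of cell area covered by stained E-selectin grains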;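 for nuclei count: 100% = median nuclei count of all wells on the same plate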); details: HUVEC TNFalpha-induced E-selectin immunofluorescence imaging, at 2 µM; inhibition: stronger effect = higher value; nuclei count: measured here: cell number, toxicity
[3] = Primary imaging screen for DUSP6 inhibitors that restore phospho-Erk in transfected HeLa cells, chemical complementation (AID 609;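 active = compounds giving at least 50% inhibition in the cell-based MKP-3 phosphatase rescue imaging test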;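 for inhibition: phospho-Erk level distribution per well compared with pooled transfected vehicle control wells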); details: HeLa MKP-3 transfected, phospho-Erk imaging KS statistic, at 10 µM, cells stimulated with TPA for 15 min
[4] = biological target: Dual specificity protein phosphatase 6 (Homo sapiens) (UniProt Q16828); assay: as above; details: HeLa MKP-3 transfected, phospho-Erk imaging KS statistic; at 10 µM; stronger effect = higher value; cells stimulated with TPA for 15 min
Sequence of Dual specificity protein phosphatase 6 (Homo sapiens) (Q16828 whole entry, looked up): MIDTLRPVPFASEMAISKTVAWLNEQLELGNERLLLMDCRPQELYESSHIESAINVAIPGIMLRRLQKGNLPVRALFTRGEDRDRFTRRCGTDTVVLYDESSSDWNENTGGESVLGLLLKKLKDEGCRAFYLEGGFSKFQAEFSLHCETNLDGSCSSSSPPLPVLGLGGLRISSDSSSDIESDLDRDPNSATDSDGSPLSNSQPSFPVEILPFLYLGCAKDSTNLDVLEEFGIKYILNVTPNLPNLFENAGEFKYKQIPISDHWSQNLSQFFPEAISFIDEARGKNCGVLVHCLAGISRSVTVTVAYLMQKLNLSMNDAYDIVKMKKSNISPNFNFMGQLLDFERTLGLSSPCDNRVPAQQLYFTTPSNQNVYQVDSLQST

[5] = biological target: Voltage-gated potassium channel subunit beta-2 (Rattus norvegicus) (UniProt P62483); assay: inhibitors of rat Kvbeta2 reductase activity – biochemical, NADPH fluorescence, primary screen (AID 622;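 active = fluorescence slope higher than the sample average by over 3 SD, cut at about -0.22 in these data, passing the limit was not always enough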;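 note: slope of raw intensity against log time taken from 70 to 1610 s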); details: recombinant KvBeta, 4-cyanobenzaldehyde reduction, at 10 µM, stronger effect = higher value
Sequence of Voltage-gated potassium channel subunit beta-2 (Rattus norvegicus) (P62483 whole entry, looked up): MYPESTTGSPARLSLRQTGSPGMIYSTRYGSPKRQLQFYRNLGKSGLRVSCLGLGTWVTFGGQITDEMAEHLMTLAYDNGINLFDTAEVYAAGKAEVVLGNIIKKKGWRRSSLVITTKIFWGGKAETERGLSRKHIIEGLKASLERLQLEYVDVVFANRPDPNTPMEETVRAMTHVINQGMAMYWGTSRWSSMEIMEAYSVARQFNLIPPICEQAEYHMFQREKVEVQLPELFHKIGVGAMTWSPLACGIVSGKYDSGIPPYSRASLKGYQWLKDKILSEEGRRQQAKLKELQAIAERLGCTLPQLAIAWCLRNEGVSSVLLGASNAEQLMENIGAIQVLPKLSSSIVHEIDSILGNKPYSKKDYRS

[6] = biological target: Voltage-gated potassium channel subunit beta-2 (Rattus norvegicus) (UniProt P62483); assay: enhancers of rat Kvbeta2 NADPH turnover – biochemical, NADPH fluorescence, primary screen (AID 623;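 active = NADPH fluorescence slope more negative than the mean of all samples by about 3 SD, 99.7% confidence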;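 note: fluorescence intensity change per second fitted from 20 to 320 s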); details: Recombinant KvBeta, NADPH fluorescence decrease slope, 10 min; at 10 µM; stronger effect = lower value
[7] = biological target: Muscarinic acetylcholine receptor M4 (Homo sapiens) (UniProt P08173); assay: M4-linked GIRK flux change, two-sided – cell-based, HEK293 M4/GIRK, thallium flux, BTC-AM, M4 allosteric agonist project, primary screen (AID 625); details: at 10 µM, actives lie on both sides;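 note: thallium influx through GIRK channels coupled to M4 in HEK293 cells with BTC-AM dye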
Sequence of Muscarinic acetylcholine receptor M4 (Homo sapiens) (P08173 whole entry, looked up): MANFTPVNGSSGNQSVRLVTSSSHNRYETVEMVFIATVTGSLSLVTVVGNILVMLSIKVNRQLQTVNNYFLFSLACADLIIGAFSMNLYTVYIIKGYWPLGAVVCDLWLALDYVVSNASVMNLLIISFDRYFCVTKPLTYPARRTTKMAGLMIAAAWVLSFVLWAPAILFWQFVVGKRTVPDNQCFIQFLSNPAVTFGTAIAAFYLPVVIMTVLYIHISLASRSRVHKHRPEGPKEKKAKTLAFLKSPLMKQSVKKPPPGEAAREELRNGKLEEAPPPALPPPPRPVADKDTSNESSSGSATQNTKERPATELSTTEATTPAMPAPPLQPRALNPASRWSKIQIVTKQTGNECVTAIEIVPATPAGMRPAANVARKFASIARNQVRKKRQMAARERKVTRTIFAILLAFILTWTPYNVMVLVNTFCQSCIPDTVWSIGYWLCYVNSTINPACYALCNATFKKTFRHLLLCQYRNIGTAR
Procedure, shortened: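 Material – HEK293 cells with M4 receptor and GIRK channels · Buffer or medium – pH 7.3 thallium assay buffer · Doses – one dose, 10 µM final · Timing – cells overnight at 37 °C, BTC-AM loading 1 h, reads 2 min total · Measured by – kinetic fluorescence with BTC-AM dye · Controls – carbachol and DMSO controls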

[8] = inhibitors of larval lipid processing in zebrafish, primary screen, whole organism, PED6 fluorescence, gall bladder and intestine (AID 686;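 active = a full or partial loss of lipid-probe fluorescence in the fish gall bladder, intestine or both, judged by eye; inactive = no fluorescence loss, or compound toxic to the fish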;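 note: larvae 5 to 7 days old with five fish per well; signal comes from phospholipase A2 cleavage of quenched PED6 carried via bile; overnight exposure to compound and PED6 before scoring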); details: Zebrafish larvae PED6 lipid processing, fluorescence scoring; screened at 20 µM (by protocol)
Procedure, shortened: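 system = live zebrafish larvae aged 5-7 days, whole organism | probe or stimulus = ingested quenched lipid PED6 at 100 nM | doses = 20 µM single dose | timing = overnight exposure | detection = fluorescence microscopy with visual scoring of gall bladder and intestine | read-out = visual per-well fluorescence inhibition score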

[9] = loss of swimming-algae plug formation – whole organism, Chlamydomonas reinhardtii, WT vs cilia-less mutant, absorbance, 96-well, primary screen (AID 463189;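 active = inhibition at or above 50% relative to wild type and mutant plate controls; inactive = inhibition below 50%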;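 note: 0% = wild type cc124 cells in DMSO and 100% = ciliumless bld1 mutant cells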); details: Chlamydomonas reinhardtii gravitaxis, OD600 absorbance, 2 days; at 10 µM; stronger effect = higher value
[10] = measured here: cell density z-score
[11] = measured here: nuclear c-Myc green intensity z-score
[12] = measured here: nuclear pErk red intensity z-score, stronger effect = higher value

| SMILES | cell count [1] | inhibition [1] | inhibition [2] | nuclei count [2] | z-score [3, 10] | z-score [3, 11] | z-score [3, 12] | inhibition [4] | fluorescence slope [5] | NADPH fluorescence slope [6] | fluorescence slope [7] | outcome [8] | inhibition [9] |
| --- | --- | --- | --- | --- | --- | --- | --- | --- | --- | --- | --- | --- | --- |
| Cc1ccc(S(=O)(=O)N(CC(O)CN2CCOCC2)c2cc(Cl)ccc2Cl)cc1 (stereo unspecified) | 597 | -2.7% (inactive) | -35% (inactive) | 112% | -0.865 | 1.14 | 0.263 | 7.42% (inactive) | -0.403 (inactive) | -2.9e-05 (inactive) | 0.00509 (inactive) | inactive | -2.19% (inactive) |
| C=CCOc1ccc(/C(O)=C2\C(=O)C(=O)N(CCN(C)C)C2c2cccs2)cc1 (stereo unspecified) | 642 | 2.8% (inactive) | -0.3% (inactive) | 181% | 0.295 | 1.17 | 0.318 | 12.8% (inactive) | -0.469 (inactive) | -6.6e-05 (inactive) | 0.00599 (inactive) | inactive | 10.2% (inactive) |
| COC(=O)C(NC(=O)c1ccc(F)cc1)(Nc1nc(C)cs1)C(F)(F)F (stereo unspecified) | 695 | -6.3% (inactive) | -18.4% (inactive) | 151% | -0.266 | -0.66 | 0.98 | -3.95% (inactive) | -0.444 (inactive) | -4.6e-05 (inactive) | 0.00339 (inactive) | inactive | 7.8% (inactive) |
| N#CC(C#N)C(c1ccsc1)c1c(-c2ccccc2)[nH][nH]c1=O (stereo unspecified) | 712 | -0.5% (inactive) | -88.8% (inactive) | 169% | 0.118 | -0.0424 | 0.886 | -4.27% (inactive) | -0.495 (inactive) | -6.9e-05 (inactive) | 0.00622 (inactive) | inactive | 3.19% (inactive) |
| Cc1csc(SCCn2c(Br)nc3c2c(=O)[nH]c(=O)n3C)n1 | 541 | -22.3% (inactive) | -35.3% (inactive) | 180% | 0.452 | 0.745 | 0.738 | -12.6% (inactive) | -0.409 (inactive) | -4.5e-05 (inactive) | 0.00514 (inactive) | inactive | 31.8% (inactive) |
| COc1ccc(OC)c(C2/C(=C(/O)c3ccccc3)C(=O)C(=O)N2Cc2ccco2)c1 (stereo unspecified) | 675 | -11.7% (inactive) | -58% (inactive) | 169% | 0.317 | -0.841 | 0.437 | -11.4% (inactive) | -0.522 (inactive) | -2.7e-05 (inactive) | 0.00485 (inactive) | inactive | 5.53% (inactive) |
| COc1ccc(CNc2oc(COc3ccc(Cl)cc3)nc2C#N)cc1 | 484 | 5.8% (inactive) | -33.3% (inactive) | 164% | 0.0253 | 0.364 | 0.0628 | -5.62% (inactive) | -0.474 (inactive) | -3.7e-05 (inactive) | 0.00987 (inactive) | inactive | 2.55% (inactive) |
| CCOC(=O)c1[nH]c2ccccc2c1N=CN(CC)CC | 684 | 0.2% (inactive) | -230% (inactive) | 160% | -0.555 | 0.832 | 0.765 | 1.9e-07% (inactive) | -0.472 (inactive) | -5.6e-05 (inactive) | 0.00609 (inactive) | inactive | -14.4% (inactive) |
| CSc1nc2[nH]c3c(c2c2nncn12)CC(C)(C)OC3 | 554 | -4.9% (inactive) | -169% (inactive) | 129% | 0.946 | 0.54 | -1.06 | 5.42% (inactive) | -0.511 (inactive) | -8.3e-05 (inactive) | 0.00422 (inactive) | inactive | -2.07% (inactive) |
| O=S(=O)(c1cccc2nsnc12)N1CCN(C/C=C/c2ccccc2)CC1 | 680 | 3.2% (inactive) | 16.6% (inactive) | 117% | -0.555 | -0.43 | 0.591 | 1.9e-07% (inactive) | -0.527 (inactive) | -5.7e-05 (inactive) | 0.00411 (inactive) | inactive | 45.8% (inactive) |
| Cn1c[n+](C)cc1/C=N/O | 710 | -2% (inactive) | -108% (inactive) | 159% | -0.468 | 0.134 | -0.77 | 0.671% (inactive) | -0.459 (inactive) | -6.2e-05 (inactive) | 0.00537 (inactive) | inactive | -4.46% (inactive) |
| Cc1ccc(NC(=O)Cn2nc(C)c3ccccc3c2=O)cc1 | 576 | -1.6% (inactive) | -60.9% (inactive) | 134% | 1 | -0.268 | 1.91 | 9.07% (inactive) | -0.496 (inactive) | -0.000121 (inactive) | 0.00582 (inactive) | inactive | -6.33% (inactive) |
| CN1CCN(Cc2c(O)c(Cl)cc3c(-c4ccccc4)cc(=O)oc23)CC1 | 601 | -8.3% (inactive) | -38.4% (inactive) | 108% | -0.109 | -0.251 | -0.155 | 2.46% (inactive) | -0.232 (inactive) | -2.2e-05 (inactive) | 0.00592 (inactive) | inactive | 10.5% (inactive) |
| COc1cc(C2C(C(C)=O)=C(O)C(=O)N2c2ccc(Br)cn2)ccc1O (stereo unspecified) | 406 | -8.5% (inactive) | -148% (inactive) | 180% | -0.216 | -0.848 | 0.128 | -2.59% (inactive) | -0.446 (inactive) | -0.000114 (inactive) | 0.00394 (inactive) | inactive | 23.7% (inactive) |
| c1ccc(-n2c(Cc3cccnc3)nc3cnccc32)cc1 | 581 | -2.4% (inactive) | 48.6% (inactive) | 107% | -0.422 | -1.1 | -1.28 | -6.48% (inactive) | -0.468 (inactive) | -5.8e-05 (inactive) | 0.00562 (inactive) | inactive | 1.93% (inactive) |
| CCOC(=O)c1c(C)n(C)c2ccc(OC)c(NC(=O)CN3CCC4(CC3)OCCO4)c12 | 690 | -4.9% (inactive) | -157% (inactive) | 178% | 0.288 | 0.471 | 0.00411 | -10.1% (inactive) | -0.44 (inactive) | -4.5e-05 (inactive) | 0.00438 (inactive) | inactive | -0.554% (inactive) |
| C=CCn1c(C2CC(=O)N(c3ccc(C)cc3)C2)nc2ccccc21 (stereo unspecified) | 591 | -13.7% (inactive) | 47.4% (inactive) | 177% | -1.26 | -0.0771 | 0.981 | -2.29% (inactive) | -0.467 (inactive) | -0.00019 (inactive) | 0.00532 (inactive) | inactive | 2% (inactive) |
| CCOC(=O)c1[nH]c2ccccc2c1N=C(C)N(CC)CC | 643 | -7% (inactive) | -113% (inactive) | 160% | -1.18 | 2.66 | 0.345 | 11.9% (inactive) | -0.521 (inactive) | -3.5e-05 (inactive) | 0.00643 (inactive) | inactive | -5.79% (inactive) |
| Cc1ccc(-n2ncc3c(NCc4ccc5c(c4)OCO5)ncnc32)c(C)c1 | 543 | -12.5% (inactive) | -35.3% (inactive) | 135% | -0.519 | 1.64 | -0.848 | 11.4% (inactive) | -0.376 (inactive) | 4.1e-06 (inactive) | 0.0052 (inactive) | inactive | 47.1% (inactive) |
| CCSc1nnc(NC(=O)C(C(F)(F)F)C(F)(F)F)s1 | 702 | -5% (inactive) | -40.7% (inactive) | 146% | -0.0594 | -1.31 | -1.04 | -0.233% (inactive) | -0.449 (inactive) | -4.7e-05 (inactive) | 0.00555 (inactive) | inactive | 21.1% (inactive) |
| N#Cc1c(N2CCOCC2)nc(-c2ccco2)c2c1CCCC2 | 536 | -3% (inactive) | -19.5% (inactive) | 96.6% | 0.112 | 0.592 | -1.17 | -2.09% (inactive) | -0.412 (inactive) | -2e-05 (inactive) | 0.00398 (inactive) | inactive | 18.9% (inactive) |
| CN(C)CCCOC(=O)c1ccc(Cl)cc1Cl | 542 | 0% (inactive) | -26.6% (inactive) | 126% | -3.39 | 0.341 | 0.409 | -2.59% (inactive) | -0.49 (inactive) | -0.0001 (inactive) | 0.00455 (inactive) | inactive | 121% (active) |
| COc1cc(C)nc(Nc2nc(C)c(C(C)=O)s2)n1 | 393 | 0% (inactive) | -89% (inactive) | 125% | 1.97 | -1.71 | -0.786 | 43.2% (inactive) | -0.456 (inactive) | -8.3e-05 (inactive) | 0.00495 (inactive) | inactive | 46.4% (inactive) |
| O=C(O)C(O)c1ccco1 (stereo unspecified) | 365 | -6.1% (inactive) | -95% (inactive) | 150% | 0.761 | 0.00341 | -0.65 | -4.59% (inactive) | -0.43 (inactive) | -9.9e-05 (inactive) | 0.00449 (inactive) | inactive | -5.52% (inactive) |
| O=C(Cc1ccccc1)Nc1cccc(-c2nnc(-c3ccco3)o2)c1 | 665 | -8.6% (inactive) | 46.6% (inactive) | 188% | 0.0893 | 1.04 | 1.35 | -9.53% (inactive) | -0.485 (inactive) | -5.1e-05 (inactive) | 0.00851 (inactive) | inactive | -2.78% (inactive) |
| O=C1CCCN1c1ccc(S(=O)(=O)NCc2ccco2)cc1 | 702 | 3.6% (inactive) | -53.1% (inactive) | 180% | 0.977 | -0.343 | 1.6 | 15.9% (inactive) | -0.489 (inactive) | -3.7e-05 (inactive) | 0.00466 (inactive) | inactive | 15.5% (inactive) |
| O=C(C/C(=N/O)c1ccccc1O)C(F)F | 454 | -0.6% (inactive) | -48.8% (inactive) | 164% | -0.709 | 1.7 | 1.49 | 9.37% (inactive) | -0.451 (inactive) | -2.7e-05 (inactive) | 0.0043 (inactive) | inactive | -1.93% (inactive) |
